Screens: PubChem, Sanford-Burnham Center for Chemical Genomics
SENP8 block-1: SENP8 (human) protease inhibition; recombinant SENP8, Nedd8 substrate fluorescence; Q96LD8; 0.64% of 360,000 active; inhibition, % at 20 µM; in the data active = inhibition mostly above about 40%, no sharp cut-off; inactive = mostly below about 27%
Apaf1 inhib: human Apaf-1 inhibition; reconstituted apoptosome caspase-3 activity, DEVD-Rh110 fluorescence; O14727; 0.71% of 330,000 active; AID 489030; inhibition, % at 20 µM; active = inhibition of at least 40% at 20 µM
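Assay system – apoptosome proteins · Medium – Hepes buffer, pH 7.5 · Also added – cytochrome c with DEVD-Rh110 · Timing – 30 min compound preincubation, 50 min activation, room temperature · Detection – Rh110 fluorescence, excitation 480 nm, emission 540 nm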
SENP7 inh: blocks the human protease SENP7. Q9BQF6. recombinant SENP7, Z-RLRGG-aminoluciferin luminescence, 40 min. inhibition, % at 5 µM. 1.5% of 330,000 active. AID 434973;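 active = inhibition above about 50% at the single test dose, limit read from the data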
SENP6 block: SENP6 protease inhibition; Q9GZR1; Recombinant SENP6 catalytic domain, aminoluciferin luminescence; inhibition, % at 10 µM; 1.8% of 330,000 active;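 active = inhibition above about 50% at the single tested dose, limit read from the data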
Target sequence (Q9GZR1 628-1112 limits assumed): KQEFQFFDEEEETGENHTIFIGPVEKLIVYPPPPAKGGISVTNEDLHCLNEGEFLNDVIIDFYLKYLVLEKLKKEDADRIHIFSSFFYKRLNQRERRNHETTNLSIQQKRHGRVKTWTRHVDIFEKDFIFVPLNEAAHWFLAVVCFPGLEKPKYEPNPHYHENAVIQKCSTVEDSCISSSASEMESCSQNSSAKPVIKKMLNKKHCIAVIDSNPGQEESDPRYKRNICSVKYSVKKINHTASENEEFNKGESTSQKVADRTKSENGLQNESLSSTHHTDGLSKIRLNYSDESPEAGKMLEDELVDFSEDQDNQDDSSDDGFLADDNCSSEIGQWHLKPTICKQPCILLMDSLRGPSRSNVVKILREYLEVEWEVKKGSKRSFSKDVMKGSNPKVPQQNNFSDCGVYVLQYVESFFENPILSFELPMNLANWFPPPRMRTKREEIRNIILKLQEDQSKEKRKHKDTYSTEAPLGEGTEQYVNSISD
UBC13 polyUb: inhibitors of human UBC13 polyubiquitin chain formation | TR-FRET | 0.47% of 330,000 active | AID 485273 | inhibition, % at 20 µM | P61088; in the data active = inhibition above about 45%, passing the limit was not always enough
Target sequence (P61088 whole entry, looked up): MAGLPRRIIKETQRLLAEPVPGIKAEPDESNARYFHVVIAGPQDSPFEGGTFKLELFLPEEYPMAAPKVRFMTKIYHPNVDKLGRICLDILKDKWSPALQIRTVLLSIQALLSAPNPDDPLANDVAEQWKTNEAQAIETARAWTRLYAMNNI
SENP8 block-2: blocks the human protease SENP8; Q96LD8; purified SENP8, Z-RLRGG-aminoluciferin cleavage, luminescence; inhibition, % at 10 µM; 1.2% of 330,000 active; in the data active = inhibition above about 50%
SENP8 conf: SENP8 (human) inhibition, single concentration confirmation | 15% of 1,400 active | shares compounds with SENP8 block-1 | purified SENP8, Nedd8-AMC/pro-Nedd8 cleavage fluorescence, 30 min | inhibition, % at 25 µM; in the data active = inhibition mostly above about 39%, no sharp cut-off; inactive = mostly below about 34%
Large screens that a line does not name were inactive (follow-up assays come after a bar, where shown). The list is not random: actives were taken first. Their share in the collection is about 3%.

CCN(CC)S(=O)(=O)c1ccc(NCC2COc3ccccc3O2)c([N+](=O)[O-])c1 (centres undefined)	SENP8 block-1 47 | SENP8 conf inactive
Cc1ccc(/C=C2/C(=O)c3ccc(C(=O)O)cc3C2=O)o1	none (no result: Apaf1 inhib, SENP7 inh, SENP6 block, UBC13 polyUb, SENP8 block-2)
COc1ccc(C)cc1NC(=O)c1cc2ccccc2o1	none
COc1cccc(C(=O)N2CCC2(C)C(=O)NC(C)C)c1 (centres undefined)	none (no result: Apaf1 inhib, SENP7 inh, SENP6 block, UBC13 polyUb, SENP8 block-2)
COC(=O)c1ccccc1NC(=O)c1cc2ccccc2o1	none
CN(C(=S)Nc1ccc(Oc2ccccc2)cc1)c1ccc(O)cc1	SENP8 block-1 46 (no result: Apaf1 inhib, SENP7 inh, SENP6 block, UBC13 polyUb, SENP8 block-2) | SENP8 conf inactive
COc1ccc2c(c1)C(=O)N(c1ccccc1OC)C(=O)C2	SENP8 block-1 69 | SENP8 conf 38
COc1ccc(Cc2c(C3CCCCC3)nc3c(Cl)cc(C(F)(F)F)cn23)c(C)c1	none (no result: Apaf1 inhib, SENP7 inh, SENP6 block, UBC13 polyUb, SENP8 block-2)
COc1cc(-c2cc(=O)c3c(O)cc(O)cc3o2)ccc1O	SENP8 block-1 56 | SENP8 conf inactive
CCN(CC(=O)Nc1c(F)cccc1F)C(=O)CNC(=O)c1ccc2ccccc2c1	none
Nc1nc2c(ncn2[C@@H]2O[C@H](CNCc3ccc(Oc4cc(-n5cccn5)ncn4)cc3)[C@@H](O)[C@H]2O)c(=O)[nH]1	none (no result: Apaf1 inhib, SENP7 inh, SENP6 block, UBC13 polyUb, SENP8 block-2)
CCOc1cc(CNC2CCCC2)ccc1OCc1ccccc1Cl	none
O=C(NCC(=O)N(CC1CCCO1)C(C(=O)NC1CCCC1)c1cccnc1)c1ccco1 (centres undefined)	SENP8 block-1 42 | SENP8 conf inactive
O=C1c2ccccc2-c2c1cccc2C(=O)N(CCO)CCO	none
CC(/C=C/C(=O)c1ccc(C)cc1)=C\c1ccccc1	SENP8 block-1 46 | SENP8 conf inactive
COc1cc(NCCCNC(C)C)c2nccc(C)c2c1	SENP8 block-1 65 (no result: Apaf1 inhib, SENP7 inh, SENP6 block, UBC13 polyUb, SENP8 block-2) | SENP8 conf 48
CN(N=O)c1ccc(C=C2C=Cc3ccccc32)cc1	SENP8 block-1 51 (no result: Apaf1 inhib, SENP7 inh, SENP6 block, UBC13 polyUb, SENP8 block-2) | SENP8 conf inactive
COc1ccc(NC(=O)CN(C)C(=O)CSCC(=O)Nc2ccc(C)cc2)cc1	SENP8 block-1 53 | SENP8 conf inactive
CC1(C(=O)NS(=O)(=O)Cc2ccccc2)CCN1C(=O)C1(c2ccc(Cl)cc2)CCC1 (centres undefined)	none (no result: Apaf1 inhib, SENP7 inh, SENP6 block, UBC13 polyUb, SENP8 block-2)
CC(C)Nc1ncnc2c1ncn2[C@H]1CN(Cc2ccc3c(c2)OCO3)C[C@@H](CO)O1	none (no result: Apaf1 inhib, SENP7 inh, SENP6 block, UBC13 polyUb, SENP8 block-2)
CCN1CCN(Cc2ccc(NC(=O)c3cc(NC(=O)c4nccnc4N)cc(OC)c3)cc2C(F)(F)F)CC1	none
CC(=O)NN1C(=O)c2ccc3c4c(ccc(c24)C1=O)C(=O)N(NC(C)=O)C3=O	SENP8 block-1 35 | SENP8 conf 54
CCN(N=O)c1ccc(C=C2C=Cc3ccccc32)cc1	SENP8 block-1 69 (no result: Apaf1 inhib, SENP7 inh, SENP6 block, UBC13 polyUb, SENP8 block-2) | SENP8 conf inactive
COc1cc(O)c2c(=O)cc(-c3ccccc3)oc2c1	SENP8 block-1 53 | SENP8 conf inactive
CC(=O)c1ccc(Sc2ccccc2)cc1	UBC13 polyUb inconclusive
CCCCCn1c(N)c(C#N)c2nc3ccccc3nc21	none
O=C(Nc1cccc(C(=O)Nc2ccc(Cl)cn2)c1)c1ccccc1	none
O=[N+]([O-])c1ccc(NN=C2CC3CCC2C3)c([N+](=O)[O-])c1 (centres undefined)	SENP8 block-1 41 (no result: Apaf1 inhib, SENP7 inh, SENP6 block, UBC13 polyUb, SENP8 block-2) | SENP8 conf inactive
OCCN1CCN(c2ncnc3c2ncn3[C@H]2CN(Cc3cccc(C(F)(F)F)c3)C[C@@H](CO)O2)CC1	none (no result: Apaf1 inhib, SENP7 inh, SENP6 block, UBC13 polyUb, SENP8 block-2)
C[C@@H]1CCCCO[C@H](CN(C)C(=O)c2ccccc2)[C@@H](C)CN([C@H](C)CO)C(=O)c2cc(NC(=O)c3ccncc3)ccc2O1	none (no result: Apaf1 inhib, SENP7 inh, SENP6 block, UBC13 polyUb, SENP8 block-2)
COc1ccc(/C=C/C(=O)NC(=S)Nc2ccc(N3CCN(C(C)=O)CC3)cc2)cc1	SENP8 block-1 51 | SENP8 conf inactive
O=[N+]([O-])c1cccc(-c2cnc3ccccc3n2)c1	none
CCOC(=O)c1sc(Nc2ccc(Br)cc2)nc1C	none
COc1ccc(NC(=O)c2cc(C3CCCCN3C(=O)CCc3ccccc3)on2)c(C)c1 (centres undefined)	none (no result: Apaf1 inhib, SENP7 inh, SENP6 block, UBC13 polyUb, SENP8 block-2)
Cc1ccc(Cc2c(-c3ccccc3)nc3cc(C)c(Br)c(C)n23)cc1	none (no result: Apaf1 inhib, SENP7 inh, SENP6 block, UBC13 polyUb, SENP8 block-2)
COc1ccc(NCc2nnc(SCC(=O)Nc3ccccc3)n2C)cc1	SENP8 block-1 43 | SENP8 conf inactive
O=C(Nc1ccccc1F)c1ccc(CNS(=O)(=O)c2cccc(C(F)(F)F)c2)cc1	SENP8 block-1 48 | SENP8 conf inactive
Cc1ccc(S(=O)(=O)N2CC3(O)CN(C(=O)OC(C)C)N(C(=O)OC(C)C)CC3(OC(=O)NCc3ccccc3)C2)cc1 (centres undefined)	none (no result: Apaf1 inhib, SENP7 inh, SENP6 block, UBC13 polyUb, SENP8 block-2)
CC1(C)CC2(CCO1)C(Nc1ccccc1)=NC(=S)N2CC(N)=O (centres undefined)	SENP8 block-1 45 | SENP8 conf inactive
O=C(Nc1c(-c2ccccc2)[nH][nH]c1=O)c1cccc(C(F)(F)F)c1	SENP8 block-1 49 (no result: Apaf1 inhib, SENP7 inh, SENP6 block, UBC13 polyUb, SENP8 block-2) | SENP8 conf inactive
N#CCc1ccc(NC(=O)c2ccc(CN3CCc4ccccc4C3)cc2)cc1	SENP8 block-1 59 | SENP8 conf inactive
COc1ccc(-c2cc(C(F)(F)F)c3c(=O)n(-c4ccccc4)[nH]c3n2)cc1	SENP8 block-1 41 | SENP8 conf inactive
Cn1c(Cc2ccccc2)nc(=O)c2ccccc21	none (no result: Apaf1 inhib, SENP7 inh, SENP6 block, UBC13 polyUb, SENP8 block-2)
O=[N+]([O-])c1ccc(NN=Cc2ccccc2O)nc1	none (no result: Apaf1 inhib, SENP7 inh, SENP6 block, UBC13 polyUb, SENP8 block-2)
Cc1cc(-c2csc(N)n2)c(C)n1C	SENP8 block-1 43 | SENP8 conf inactive
COc1ccc(NC(=O)Nc2ccc(N3CCOCC3)c3nonc23)c(OC)c1	SENP8 block-1 44 | SENP8 conf inactive
Cc1onc(-c2c(Cl)cccc2Cl)c1C(=O)N=S(C)(=O)c1ccccc1 (centres undefined)	SENP8 block-1 41 | SENP8 conf inactive
COc1cc(C(c2c(C)[nH][nH]c2=O)c2c(C)[nH][nH]c2=O)ccc1OS(=O)(=O)c1ccc(C)cc1	SENP8 block-1 56 | SENP8 conf inactive
O=C(Nc1ccc(Cl)cc1)c1ccc(CN2CCc3ccccc3C2)cc1	SENP8 block-1 47 | SENP8 conf inactive
CCC(=O)Nc1ccccc1Nc1cc(C#N)c(C#N)cc1[N+](=O)[O-]	SENP8 block-1 42 | SENP8 conf inactive
CCCC(=O)Nc1cccc(-c2nc3ccccc3o2)c1	none
Cc1cc(C)c(NC(=O)COC(=O)c2cccc3c2C(=O)c2ccccc2C3=O)c(C)c1	none
COc1cc(C(c2c(C)[nH][nH]c2=O)c2c(C)[nH][nH]c2=O)ccc1OS(=O)(=O)c1ccccc1	SENP8 block-1 42 | SENP8 conf inactive
CCCNC(=O)C1(C)CCCN(CC(=O)c2ccc3c(c2)OCCO3)C1 (centres undefined)	none (no result: Apaf1 inhib, SENP7 inh, SENP6 block, UBC13 polyUb, SENP8 block-2)
